In ChEMBL document CHEMBL4118021, “Studies of TAK1-centered polypharmacology with novel covalent TAK1 inhibitors” (Bioorg Med Chem, 2017):
Activity calls are given as the source filed them. The calls are words filed in the database; no cut-off is given here.

Experiments:
Format in all cases: cell-based
[1] = target: Kinesin-like protein KIF15 (Homo sapiens) (UniProt Q9NS87); assay: Binding affinity to KIF15 in human NCI-H358 cells at 1 uM by mass spectrometry based pull down assay
[2] = target: T1, 80S Ribosome (Homo sapiens) (UniProt P08865+P42677+P62753+P15880+P23396+P61247+P62701+P22090+P46782+P62081+P62241+P46781+P46783+P62280+P25398+P62277+P62263+P62841+P62244+P62249+P08708+P62269+P39019+P60866+P63220+P62266+P62847+P62851+P62854+P62979+P62857+P62273+P62861+P39023+P36578+P46777+Q02878+P18124+P62424+P62917+P32969+P27635+P62906+P62913+P30050+P26373+P40429+P50914+P61313+P18621+Q07020+Q02543+P84098+P46778+P35268+P62829+P62750+P83731+P61254+P61353+P46776+P46779+P47914+P62888+P62899+P62910+P49207+P42766+P18077+Q9Y3U8+P83881+P61927+P61513+P63173+P62891+P62945+P05388+P05386); assay: Binding affinity to RPL5 in human NCI-H358 cells at 1 uM by mass spectrometry based pull down assay
[3] = target: UV radiation resistance-associated gene protein (Homo sapiens) (UniProt Q9P2Y5); assay: Binding affinity to UVRAG in human NCI-H358 cells at 1 uM by mass spectrometry based pull down assay
[4] = target: Cyclin-dependent kinase 4 (Homo sapiens) (UniProt P11802); assay: Binding affinity to CDK4 in human NCI-H23 cells at 1 uM by mass spectrometry based pull down assay
Cyclin-dependent kinase 4 (Homo sapiens), sequence (P11802 whole entry): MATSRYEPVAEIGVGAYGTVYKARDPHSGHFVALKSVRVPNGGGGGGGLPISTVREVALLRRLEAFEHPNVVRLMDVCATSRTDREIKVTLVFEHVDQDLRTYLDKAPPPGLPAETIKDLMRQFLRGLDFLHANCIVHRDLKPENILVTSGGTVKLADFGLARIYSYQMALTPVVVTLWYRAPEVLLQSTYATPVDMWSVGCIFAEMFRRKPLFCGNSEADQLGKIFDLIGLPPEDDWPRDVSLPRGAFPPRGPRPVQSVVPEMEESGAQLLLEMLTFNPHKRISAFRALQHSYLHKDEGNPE

[5] = target: Calcyclin-binding protein (Homo sapiens) (UniProt Q9HB71); assay: Binding affinity to CACYBP in human NCI-H23 cells at 1 uM by mass spectrometry based pull down assay
[6] = target: WD repeat and HMG-box DNA-binding protein 1 (Homo sapiens) (UniProt O75717); assay: Binding affinity to WDHD1 in human NCI-H358 cells at 1 uM by mass spectrometry based pull down assay
WD repeat and HMG-box DNA-binding protein 1 (Homo sapiens), sequence (O75717 whole entry): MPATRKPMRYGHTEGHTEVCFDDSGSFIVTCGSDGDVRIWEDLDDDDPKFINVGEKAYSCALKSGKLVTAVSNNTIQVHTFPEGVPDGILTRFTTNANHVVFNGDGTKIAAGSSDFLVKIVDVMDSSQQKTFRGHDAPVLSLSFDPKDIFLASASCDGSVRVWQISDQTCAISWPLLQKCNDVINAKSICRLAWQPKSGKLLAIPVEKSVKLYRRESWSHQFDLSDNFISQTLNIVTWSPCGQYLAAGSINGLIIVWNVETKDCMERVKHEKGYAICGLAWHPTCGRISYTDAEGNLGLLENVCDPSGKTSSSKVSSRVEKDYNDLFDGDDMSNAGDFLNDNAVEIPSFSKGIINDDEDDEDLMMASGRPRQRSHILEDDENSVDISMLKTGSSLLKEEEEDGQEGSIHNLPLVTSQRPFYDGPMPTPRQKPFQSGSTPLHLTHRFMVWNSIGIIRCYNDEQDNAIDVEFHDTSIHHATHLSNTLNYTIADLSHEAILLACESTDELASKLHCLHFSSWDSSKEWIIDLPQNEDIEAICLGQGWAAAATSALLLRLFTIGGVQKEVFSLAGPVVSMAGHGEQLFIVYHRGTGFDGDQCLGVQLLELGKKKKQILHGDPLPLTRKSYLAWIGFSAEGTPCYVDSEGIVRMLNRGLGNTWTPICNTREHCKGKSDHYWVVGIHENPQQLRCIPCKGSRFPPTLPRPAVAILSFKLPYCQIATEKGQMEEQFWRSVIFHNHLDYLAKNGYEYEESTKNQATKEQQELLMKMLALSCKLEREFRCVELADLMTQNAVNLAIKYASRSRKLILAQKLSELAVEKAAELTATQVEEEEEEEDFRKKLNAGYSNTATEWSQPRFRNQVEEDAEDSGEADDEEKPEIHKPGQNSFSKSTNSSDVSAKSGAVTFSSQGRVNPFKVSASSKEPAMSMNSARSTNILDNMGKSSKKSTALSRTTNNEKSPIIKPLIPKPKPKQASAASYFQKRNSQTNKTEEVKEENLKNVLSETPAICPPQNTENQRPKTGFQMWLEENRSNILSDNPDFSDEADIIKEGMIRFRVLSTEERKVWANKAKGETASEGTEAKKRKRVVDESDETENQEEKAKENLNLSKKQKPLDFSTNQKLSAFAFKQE

[7] = target: DnaJ homolog subfamily B member 6 (Homo sapiens) (UniProt O75190); assay: Binding affinity to DNAJB6 in human NCI-H358 cells at 1 uM by mass spectrometry based pull down assay
[8] = target: MOB kinase activator 1B (Homo sapiens) (UniProt Q7L9L4); assay: Binding affinity to MOB1B in human NCI-H23 cells at 1 uM by mass spectrometry based pull down assay
MOB kinase activator 1B (Homo sapiens), sequence (Q7L9L4 whole entry): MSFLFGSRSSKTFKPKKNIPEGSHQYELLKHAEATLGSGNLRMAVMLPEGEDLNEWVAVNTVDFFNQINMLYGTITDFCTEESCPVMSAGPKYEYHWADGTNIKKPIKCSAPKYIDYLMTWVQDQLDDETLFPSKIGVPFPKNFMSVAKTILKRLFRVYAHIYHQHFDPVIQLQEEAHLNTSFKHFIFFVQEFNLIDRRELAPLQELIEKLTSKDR

[9] = target: T1, 80S Ribosome (Homo sapiens); assay: Binding affinity to RPS23 in human NCI-H358 cells at 1 uM by mass spectrometry based pull down assay
[10] = target: ADP-ribose glycohydrolase OARD1 (Homo sapiens) (UniProt Q9Y530); assay: Binding affinity to OARD1 in human NCI-H358 cells at 1 uM by mass spectrometry based pull down assay
ADP-ribose glycohydrolase OARD1 (Homo sapiens), sequence (Q9Y530 whole entry): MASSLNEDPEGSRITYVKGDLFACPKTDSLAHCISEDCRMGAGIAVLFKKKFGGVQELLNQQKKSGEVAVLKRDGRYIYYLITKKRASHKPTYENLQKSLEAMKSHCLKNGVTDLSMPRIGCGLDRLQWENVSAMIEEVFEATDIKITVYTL

[11] = target: AH receptor-interacting protein (Homo sapiens) (UniProt O00170); assay: Binding affinity to AIP in human NCI-H358 cells at 1 uM by mass spectrometry based pull down assay
How it was run: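 NCI-H23 or NCI-H358 cells were grown and lysed. Lysates were incubated overnight at 4 °C with 1 μM biotinylated covalent probe or DMSO, then pulled down on streptavidin beads. Proteins were run on polyacrylamide gels and stained with Coomassie. Bands were excised, digested and identified by mass spectrometry.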

[12] = target: T1, 80S Ribosome (Homo sapiens); assay: Binding affinity to RPS12 in human NCI-H358 cells at 1 uM by mass spectrometry based pull down assay
[13] = target: Poly(rC)-binding protein 2 (Homo sapiens) (UniProt Q15366); assay: Binding affinity to PCBP2 in human NCI-H358 cells at 1 uM by mass spectrometry based pull down assay
[14] = target: Ubiquitin carboxyl-terminal hydrolase 5 (Homo sapiens) (UniProt P45974); assay: Binding affinity to USP5 in human NCI-H23 cells at 1 uM by mass spectrometry based pull down assay
[15] = target: T2, Aurora kinase A (Homo sapiens) (UniProt O14965); assay: Binding affinity to AURKA in human NCI-H358 cells at 1 uM by mass spectrometry based pull down assay
T2 sequence (whole entry): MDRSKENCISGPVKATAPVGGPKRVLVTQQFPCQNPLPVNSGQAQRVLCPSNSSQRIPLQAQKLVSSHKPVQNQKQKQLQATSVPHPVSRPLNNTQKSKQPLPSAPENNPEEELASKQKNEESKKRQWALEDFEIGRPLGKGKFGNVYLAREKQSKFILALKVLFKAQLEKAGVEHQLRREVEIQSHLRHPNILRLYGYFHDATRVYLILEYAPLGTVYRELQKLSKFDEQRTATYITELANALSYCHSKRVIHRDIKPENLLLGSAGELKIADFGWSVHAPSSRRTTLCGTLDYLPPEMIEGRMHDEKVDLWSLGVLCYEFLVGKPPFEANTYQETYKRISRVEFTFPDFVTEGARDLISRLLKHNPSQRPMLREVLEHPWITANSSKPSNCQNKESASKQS

[16] = target: Dual specificity mitogen-activated protein kinase kinase 2 (Homo sapiens) (UniProt P36507); assay: Binding affinity to MAP2K2 in human NCI-H23 cells at 1 uM by mass spectrometry based pull down assay
[17] = target: TGF-beta-activated kinase 1 and MAP3K7-binding protein 3 (Homo sapiens) (UniProt Q8N5C8); assay: Binding affinity to TAB3 in human NCI-H23 cells at 1 uM by mass spectrometry based pull down assay
TGF-beta-activated kinase 1 and MAP3K7-binding protein 3 (Homo sapiens), sequence (Q8N5C8 whole entry): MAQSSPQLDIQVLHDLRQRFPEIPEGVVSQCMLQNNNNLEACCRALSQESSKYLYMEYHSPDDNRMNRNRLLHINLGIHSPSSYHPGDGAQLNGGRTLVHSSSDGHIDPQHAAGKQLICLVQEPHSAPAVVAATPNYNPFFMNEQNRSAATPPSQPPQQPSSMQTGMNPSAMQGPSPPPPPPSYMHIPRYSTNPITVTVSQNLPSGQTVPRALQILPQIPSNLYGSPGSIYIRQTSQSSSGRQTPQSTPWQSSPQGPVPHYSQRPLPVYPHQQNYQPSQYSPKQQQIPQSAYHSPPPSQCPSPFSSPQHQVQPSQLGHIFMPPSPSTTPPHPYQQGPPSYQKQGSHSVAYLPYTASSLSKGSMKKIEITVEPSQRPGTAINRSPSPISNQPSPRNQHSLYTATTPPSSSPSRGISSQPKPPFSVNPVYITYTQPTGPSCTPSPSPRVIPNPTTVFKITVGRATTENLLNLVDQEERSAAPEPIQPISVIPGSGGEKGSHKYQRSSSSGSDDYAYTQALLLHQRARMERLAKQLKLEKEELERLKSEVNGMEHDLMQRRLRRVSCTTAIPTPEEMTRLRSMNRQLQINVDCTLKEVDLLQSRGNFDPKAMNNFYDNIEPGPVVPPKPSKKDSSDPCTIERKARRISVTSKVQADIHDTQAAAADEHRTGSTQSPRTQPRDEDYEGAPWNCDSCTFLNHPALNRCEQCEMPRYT

[18] = target: Mitogen-activated protein kinase kinase kinase 20 (Homo sapiens) (UniProt Q9NYL2); assay: Binding affinity to ZAK in human NCI-H358 cells at 1 uM by mass spectrometry based pull down assay
Mitogen-activated protein kinase kinase kinase 20 (Homo sapiens), sequence (Q9NYL2 2-800 limits assumed): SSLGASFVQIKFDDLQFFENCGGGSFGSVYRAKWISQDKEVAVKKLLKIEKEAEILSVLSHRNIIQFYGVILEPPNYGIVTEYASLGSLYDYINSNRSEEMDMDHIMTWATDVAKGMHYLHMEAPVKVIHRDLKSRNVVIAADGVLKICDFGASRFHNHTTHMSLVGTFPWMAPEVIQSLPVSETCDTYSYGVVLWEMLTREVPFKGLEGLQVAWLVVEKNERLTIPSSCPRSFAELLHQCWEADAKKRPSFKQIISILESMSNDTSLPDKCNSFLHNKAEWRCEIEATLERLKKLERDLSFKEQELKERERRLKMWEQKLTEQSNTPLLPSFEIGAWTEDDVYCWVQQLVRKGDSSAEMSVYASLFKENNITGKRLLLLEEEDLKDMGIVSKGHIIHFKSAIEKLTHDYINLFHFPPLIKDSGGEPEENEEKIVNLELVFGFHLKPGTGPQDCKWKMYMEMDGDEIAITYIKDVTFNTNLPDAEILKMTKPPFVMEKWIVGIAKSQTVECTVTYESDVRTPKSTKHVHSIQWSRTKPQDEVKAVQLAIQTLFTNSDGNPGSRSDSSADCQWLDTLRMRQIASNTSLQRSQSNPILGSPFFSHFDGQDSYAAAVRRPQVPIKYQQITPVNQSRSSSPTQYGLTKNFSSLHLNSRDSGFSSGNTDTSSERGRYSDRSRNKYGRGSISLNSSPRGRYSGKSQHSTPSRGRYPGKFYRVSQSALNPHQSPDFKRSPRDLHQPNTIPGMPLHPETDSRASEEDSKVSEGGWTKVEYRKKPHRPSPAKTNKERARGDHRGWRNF

[19] = target: Pyrroline-5-carboxylate reductase 2 (Homo sapiens) (UniProt Q96C36); assay: Binding affinity to PYCR2 in human NCI-H23 cells at 1 uM by mass spectrometry based pull down assay
Pyrroline-5-carboxylate reductase 2 (Homo sapiens), sequence (Q96C36 whole entry): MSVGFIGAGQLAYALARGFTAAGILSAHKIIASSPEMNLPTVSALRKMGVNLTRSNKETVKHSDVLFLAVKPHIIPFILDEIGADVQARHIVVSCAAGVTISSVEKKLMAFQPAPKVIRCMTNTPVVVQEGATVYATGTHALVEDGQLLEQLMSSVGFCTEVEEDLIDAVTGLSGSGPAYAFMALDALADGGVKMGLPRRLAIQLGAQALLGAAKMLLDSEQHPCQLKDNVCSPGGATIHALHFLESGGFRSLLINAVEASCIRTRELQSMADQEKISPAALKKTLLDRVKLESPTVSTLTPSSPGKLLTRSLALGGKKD

[20] = target: E3 ubiquitin-protein ligase HUWE1 (Homo sapiens) (UniProt Q7Z6Z7); assay: Binding affinity to HUWE1 in human NCI-H358 cells at 1 uM by mass spectrometry based pull down assay
[21] = target: Inter-alpha-trypsin inhibitor heavy chain H2 (Homo sapiens) (UniProt P19823); assay: Binding affinity to ITIH2 in human NCI-H23 cells at 1 uM by mass spectrometry based pull down assay
[22] = target: Catenin alpha-1 (Homo sapiens) (UniProt P35221); assay: Binding affinity to CTNNA1 in human NCI-H358 cells at 1 uM by mass spectrometry based pull down assay
Catenin alpha-1 (Homo sapiens), sequence (P35221 whole entry): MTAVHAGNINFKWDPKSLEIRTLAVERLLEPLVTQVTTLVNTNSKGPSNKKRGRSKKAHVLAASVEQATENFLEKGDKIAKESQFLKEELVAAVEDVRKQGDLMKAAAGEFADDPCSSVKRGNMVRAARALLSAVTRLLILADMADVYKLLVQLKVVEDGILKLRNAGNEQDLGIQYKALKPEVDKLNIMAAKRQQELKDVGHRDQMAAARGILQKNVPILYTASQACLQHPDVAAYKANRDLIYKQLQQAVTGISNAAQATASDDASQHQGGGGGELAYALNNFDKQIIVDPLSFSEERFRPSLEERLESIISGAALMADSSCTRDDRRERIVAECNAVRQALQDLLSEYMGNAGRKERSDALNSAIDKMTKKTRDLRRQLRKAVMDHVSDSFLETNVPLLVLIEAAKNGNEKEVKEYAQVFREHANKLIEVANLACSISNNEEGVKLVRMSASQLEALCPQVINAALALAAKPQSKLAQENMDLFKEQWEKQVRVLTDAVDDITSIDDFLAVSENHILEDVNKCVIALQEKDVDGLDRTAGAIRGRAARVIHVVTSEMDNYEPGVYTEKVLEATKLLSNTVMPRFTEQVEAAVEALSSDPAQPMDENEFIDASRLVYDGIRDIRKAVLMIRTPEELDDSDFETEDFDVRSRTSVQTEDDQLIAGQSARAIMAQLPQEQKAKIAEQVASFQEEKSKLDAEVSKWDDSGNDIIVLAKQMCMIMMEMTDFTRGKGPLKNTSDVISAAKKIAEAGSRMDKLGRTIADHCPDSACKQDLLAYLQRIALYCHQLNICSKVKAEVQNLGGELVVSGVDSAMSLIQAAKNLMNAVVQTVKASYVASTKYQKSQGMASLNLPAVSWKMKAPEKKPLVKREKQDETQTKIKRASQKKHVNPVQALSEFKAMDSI

[23] = target: Poly(rC)-binding protein 1 (Homo sapiens) (UniProt Q15365); assay: Binding affinity to PCBP1 in human NCI-H23 cells at 1 uM by mass spectrometry based pull down assay
Poly(rC)-binding protein 1 (Homo sapiens), sequence (Q15365 whole entry): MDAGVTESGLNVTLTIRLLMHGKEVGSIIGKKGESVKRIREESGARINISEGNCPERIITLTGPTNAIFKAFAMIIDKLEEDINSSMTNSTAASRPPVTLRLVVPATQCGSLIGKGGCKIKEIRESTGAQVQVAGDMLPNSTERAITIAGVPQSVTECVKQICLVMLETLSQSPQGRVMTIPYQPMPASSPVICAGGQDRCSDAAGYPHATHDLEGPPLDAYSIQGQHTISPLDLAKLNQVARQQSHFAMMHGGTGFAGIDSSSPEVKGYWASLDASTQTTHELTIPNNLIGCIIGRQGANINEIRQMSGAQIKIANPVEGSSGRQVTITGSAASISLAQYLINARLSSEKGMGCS

[24] = target: Very-long-chain 3-oxoacyl-CoA reductase (Homo sapiens) (UniProt Q53GQ0); assay: Binding affinity to HSD17B12 in human NCI-H358 cells at 1 uM by mass spectrometry based pull down assay

Activity [1]: Active
Activity [2]: Active
Activity [3]: Active
Activity [4]: Active
Activity [5]: Active
Activity [6]: Active
Activity [7]: Active
Activity [8]: Active
Activity [9]: Active
Activity [10]: Active
Activity [11]: Active
Activity [12]: Active
Activity [13]: Active
Activity [14]: Active
Activity [15]: Active
Activity [16]: Active
Activity [17]: Active
Activity [18]: Active
Activity [19]: Active
Activity [20]: Active
Activity [21]: Active
Activity [22]: Active
Activity [23]: Active
Activity [24]: Active
SMILES: C=CC(=O)Nc1ccccc1Nc1nc(Nc2ccc(N3CCN(CCOCCOCCOCCNC(=O)CCCC[C@@H]4SC[C@@H]5NC(=O)N[C@@H]54)CC3)cc2)ncc1Cl
